Measurements: ChEMBL document CHEMBL3804803, “Pyrrolopyrimidine Derivatives as Novel Inhibitors of Multidrug Resistance-Associated Protein 1 (MRP1, ABCC1)” (J Med Chem, 2016)

Tests used:
[1] = Cytotoxicity against human H69AR cells overexpressing MRP1 assessed as reduction in cell viability at 10 uM after 72 hrs by MTT assay; format: cell-based; details: for Activity: h69ar, 72 h, 10 µM
How it was run: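 H69 AR cells, about 20,000 per well, 72 h at 37 °C in humidified CO2 with compound at 10 µM. MTT (5 mg/mL, 20 µL) added for 1 h, then DMSO solubilization and absorbance 570 nm with 690 nm background. Viability scaled between plain medium (100%) and 10% DMSO (0%). ≥3 independent experiments in duplicate.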

[2] = target: T1, Multidrug resistance-associated protein 1 (Homo sapiens, UniProt P33527); test: Inhibition of MRP1 in human H69AR cells incubated for 20 mins measured every 60 seconds by calcein-AM accumulation assay
[3] = target: T2, Broad substrate specificity ATP-binding cassette transporter ABCG2 (Homo sapiens, UniProt Q9UNQ0); test: Inhibition of BCRP (unknown origin) expressed in MDCK2 cells assessed as pheophorbide A accumulation preincubated for 20 mins measured after 120 mins by flow cytometry; format: cell-based, MDCK-II
T2 sequence (Q9UNQ0 whole entry): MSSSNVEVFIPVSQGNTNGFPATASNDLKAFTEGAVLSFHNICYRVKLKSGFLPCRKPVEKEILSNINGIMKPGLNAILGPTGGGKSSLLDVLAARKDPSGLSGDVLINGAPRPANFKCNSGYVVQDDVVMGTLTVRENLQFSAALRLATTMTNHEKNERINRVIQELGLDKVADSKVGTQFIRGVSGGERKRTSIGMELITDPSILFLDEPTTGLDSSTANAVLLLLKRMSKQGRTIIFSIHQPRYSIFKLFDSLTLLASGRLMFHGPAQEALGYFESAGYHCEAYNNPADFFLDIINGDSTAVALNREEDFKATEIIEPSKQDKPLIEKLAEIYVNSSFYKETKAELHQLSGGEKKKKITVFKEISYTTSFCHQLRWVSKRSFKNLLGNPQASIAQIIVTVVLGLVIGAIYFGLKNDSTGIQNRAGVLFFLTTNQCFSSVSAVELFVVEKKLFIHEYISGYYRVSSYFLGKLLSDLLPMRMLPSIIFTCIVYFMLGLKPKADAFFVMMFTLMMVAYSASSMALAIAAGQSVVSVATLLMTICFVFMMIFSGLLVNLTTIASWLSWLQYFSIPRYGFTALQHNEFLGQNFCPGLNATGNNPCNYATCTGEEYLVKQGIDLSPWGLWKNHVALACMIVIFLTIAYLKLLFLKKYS
How it was run: (§1)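 MDCK II BCRP cells (GFP detected in FL1 to monitor BCRP expression), about 45,000 per well. Preincubated 20 min at 37 °C, 5% CO2 with compound (1–100 µM solutions, 20 µL into 200 µL final volume). Pheophorbide A added (20 µL of 5 µM solution) for 120 min to reach steady state. Cells resuspended, then flow cytometry: 488 nm excitation, FL3 ≥670 nm. […] The four-parameter logistic top was constrained to Ko143; ≥3 experiments in duplicate.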

[4] = target: T1, Multidrug resistance-associated protein 1; details: h69ar, 72 h, 10 µM
[5] = target: T1, Multidrug resistance-associated protein 1; test: Inhibition of MRP1 in human H69AR cells assessed as daunorubicin accumulation preincubated for 15 mins measured after 180 mins by flow cytometry; format: cell-based
How it was run: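 H69 AR cells, about 60,000 per well in culture medium. Preincubated 15 min with compound diluted in unsupplemented medium, then daunorubicin added (20 µL of 30 µM solution). Held 180 min at 37 °C, 5% CO2, protected from light, to reach steady state. Cells resuspended; flow cytometry with 488 nm excitation, FL3 ≥670 nm. IC50 from four-parameter logistic with variable Hill slope; ≥3 independent experiments in duplicate.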

[6] = target: T1, Multidrug resistance-associated protein 1; details: h69ar, 72 h, 5 µM
[7] = target: T1, Multidrug resistance-associated protein 1; details: h69ar, 72 h, 1 µM
[8] = Cytotoxicity against human H69AR cells overexpressing MRP1 assessed as growth inhibition after 72 hrs by MTT assay; format: cell-based
How it was run: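 H69 AR cells, about 20,000 per well, exposed 72 h at 37 °C in humidified CO2 to test compound diluted in culture medium (100 nM to 100 µM solutions, 20 µL added to 180 µL cells). Then MTT (5 mg/mL, 20 µL) for 1 h, formazan taken up in DMSO, absorbance 570 nm minus 690 nm. Plain medium set 100% viability, 10% DMSO 0%. GI50 from variable-slope nonlinear fit; ≥3 independent experiments in duplicate.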

Homo sapiens = organism: Homo sapiens; test: Inhibition of P-gp (unknown origin) at 10 uM after 30 mins by calcein AM accumulation assay
BCRP (ABCG2) = target: T3, BCRP (ABCG2) (Homo sapiens, UniProt Q9UNQ0); test: Inhibition of BCRP (unknown origin) expressed in MDCK2 cells assessed as pheophorbide A accumulation at 10 uM preincubated for 20 mins measured after 120 mins by flow cytometry; format: cell-based, MDCK-II; details: MDCK2 cells expressing BCRP, probe pheophorbide A; how it was run: as §1
T3 sequence (Q9UNQ0 whole entry): T2 sequence (Q9UNQ0 whole entry)

[9] = target: T1, Multidrug resistance-associated protein 1; test: Inhibition of MRP1 in daunorubicin resistant human H69AR cells assessed as potentiation of daunorubicin-induced growth inhibition at 1 to 10 uM after 72 hrs by MTT assay relative to control; format: cell-based
[10] = Inhibition of P-gp in human A2780/ADR cells after 30 mins by calcein AM accumulation assay; format: cell-based; details: 0.5 h
[11] = target: T1, Multidrug resistance-associated protein 1; test: Inhibition of MRP1 in human H69AR cells incubated for 20 mins measured […] by calcein-AM accumulation assay; format: cell-based
How it was run: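 H69 AR cells, about 60,000 per well in Krebs-HEPES buffer pH 7.4. Incubated 20 min at 37 °C, 5% CO2 with compound (100 nM–100 µM solutions, 20 µL in 200 µL final volume). Calcein AM then added (20 µL of 3.125 µM). Fluorescence (ex 485/em 520 nm, 37 °C) read every 60 s. Slope between min 5 and 30 plotted against log concentration; four-parameter logistic fit; ≥3 experiments in duplicate.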

T1 sequence (P33527 whole entry): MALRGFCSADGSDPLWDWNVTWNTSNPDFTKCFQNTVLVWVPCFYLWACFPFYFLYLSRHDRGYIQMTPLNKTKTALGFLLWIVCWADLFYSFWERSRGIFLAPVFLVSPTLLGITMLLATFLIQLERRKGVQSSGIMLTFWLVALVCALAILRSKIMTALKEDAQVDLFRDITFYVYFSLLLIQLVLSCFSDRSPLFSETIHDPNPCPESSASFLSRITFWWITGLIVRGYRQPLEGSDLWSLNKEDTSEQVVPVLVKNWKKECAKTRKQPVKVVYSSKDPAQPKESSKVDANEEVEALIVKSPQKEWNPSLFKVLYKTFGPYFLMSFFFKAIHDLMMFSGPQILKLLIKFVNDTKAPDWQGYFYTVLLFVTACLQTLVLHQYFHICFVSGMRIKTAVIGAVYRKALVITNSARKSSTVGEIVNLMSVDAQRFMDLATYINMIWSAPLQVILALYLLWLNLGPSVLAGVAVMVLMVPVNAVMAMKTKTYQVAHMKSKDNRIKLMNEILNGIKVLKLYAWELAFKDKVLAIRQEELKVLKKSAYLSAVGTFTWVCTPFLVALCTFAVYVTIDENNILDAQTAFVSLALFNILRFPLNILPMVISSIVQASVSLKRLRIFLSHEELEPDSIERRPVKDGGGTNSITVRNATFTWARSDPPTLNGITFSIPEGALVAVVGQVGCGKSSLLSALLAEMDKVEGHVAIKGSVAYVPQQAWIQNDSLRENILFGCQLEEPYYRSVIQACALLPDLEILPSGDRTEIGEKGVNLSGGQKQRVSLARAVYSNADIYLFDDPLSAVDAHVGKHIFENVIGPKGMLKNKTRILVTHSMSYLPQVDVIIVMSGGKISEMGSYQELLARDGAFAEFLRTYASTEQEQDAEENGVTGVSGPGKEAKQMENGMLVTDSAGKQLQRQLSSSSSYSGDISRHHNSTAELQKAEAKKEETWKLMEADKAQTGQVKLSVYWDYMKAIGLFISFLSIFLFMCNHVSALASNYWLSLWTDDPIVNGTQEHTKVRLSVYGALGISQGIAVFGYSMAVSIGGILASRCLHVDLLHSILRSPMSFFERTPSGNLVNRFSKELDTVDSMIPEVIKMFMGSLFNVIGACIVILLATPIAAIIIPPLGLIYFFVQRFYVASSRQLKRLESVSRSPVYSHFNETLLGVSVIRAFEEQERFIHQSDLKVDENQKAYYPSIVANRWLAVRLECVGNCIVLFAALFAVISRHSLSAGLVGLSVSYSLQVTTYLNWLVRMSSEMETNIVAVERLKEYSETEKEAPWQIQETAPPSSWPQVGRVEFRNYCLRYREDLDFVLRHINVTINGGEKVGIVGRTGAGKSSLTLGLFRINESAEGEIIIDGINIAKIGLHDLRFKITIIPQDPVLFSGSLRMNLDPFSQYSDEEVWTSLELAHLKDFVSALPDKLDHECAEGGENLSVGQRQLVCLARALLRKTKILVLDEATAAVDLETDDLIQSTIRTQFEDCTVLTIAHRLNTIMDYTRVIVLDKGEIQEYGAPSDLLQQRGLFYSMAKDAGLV

SMILES	IC50 [2] [nM]	IC50 [3] [nM]	IC50 [5] [nM]	inhibition (Homo sapiens) [%]	inhibition at 2 h, 10 µM (BCRP (ABCG2)) [%]	IC50 [10] [nM]	IC50 [11] [nM]	Activity [1]	GI50 [4] [nM]	GI50 [6] [nM]	GI50 [7] [nM]	GI50 at 72 h [8] [nM]	fold change (FC) [9]	cytotoxicity at 72 h, 10 µM ([1]; H69AR cells overexpressing MRP1, read-out: INH) [%]
N#Cc1c2n(c3c(NCCCc4ccccc4)ncnc13)CCCC2	2500	6070	2840	> 25	> 25	–	–	Non-toxic	450	751	2410	132000	–	–
N#Cc1c2n(c3c(N4CCN(C(c5ccccc5)c5ccccc5)CC4)ncnc13)CCCCC2	–	8710	1010	> 25	> 25	28600	1950	–	–	–	–	–	–	–
N#Cc1cn(CCc2ccccc2)c2c(N3CCN(Cc4ccccc4)CC3)ncnc12	910	–	983	> 25	< 25	–	–	–	–	–	–	–	–	–
N#Cc1c2n(c3c(NCCc4ccccc4)ncnc13)CCCC2	8370	–	4980	> 25	> 25	–	–	–	–	–	–	–	–	–
CN1CCN(c2ncnc3c(C#N)c4n(c23)CCCC4)CC1	5060	4250	2870	> 25	> 25	–	–	–	–	–	–	–	–	–
N#Cc1c2n(c3c(N4CCNCC4)ncnc13)CCCC2	27300	–	10800	> 25	> 25	–	–	Non-toxic	1830	2480	2940	60600	–	–
N#Cc1c2n(c3c(N4CCN(c5ccccc5)CC4)ncnc13)CCCC2	2560	5910	2900	> 25	> 25	–	–	–	–	–	–	–	–	–
N#Cc1cn(Cc2ccccc2)c2c(N3CCN(Cc4ccccc4)CC3)ncnc12	2770	–	876	> 25	< 25	–	–	–	–	–	–	–	–	–
CC(C)n1cc(C#N)c2ncnc(N3CCN(CCc4ccccc4)CC3)c21	821	–	1240	> 25	< 25	–	–	–	–	–	–	–	–	–
N#Cc1c2n(c3c(N4CCN(C(c5ccccc5)c5ccccc5)CC4)ncnc13)CCCC2	1620	14300	1070	> 25	> 25	–	–	–	–	–	–	–	–	–
N#Cc1cn(CCCc2ccccc2)c2c(N3CCN(Cc4ccccc4)CC3)ncnc12	3150	–	2360	> 25	< 25	–	–	–	–	–	–	–	–	–
N#Cc1cn(CCc2ccccc2)c2c(N3CCN(CCc4ccccc4)CC3)ncnc12	1020	–	1120	> 25	< 25	32500	–	–	–	–	–	–	–	–
N#Cc1cn(-c2ccccc2)c2c(N3CCN(Cc4ccccc4)CC3)ncnc12	1220	–	866	> 25	< 25	–	–	–	–	–	–	–	–	–
N#Cc1c2n(c3c(NCc4ccccc4)ncnc13)CCCC2	14200	15800	8800	> 25	> 25	–	–	–	–	–	–	–	–	–
N#Cc1c2n(c3c(N4CCN(c5ccccc5)CC4)ncnc13)CCCCC2	–	–	15100	> 25	> 25	–	8980	–	–	–	–	–	–	–
N#Cc1c2n(c3c(Nc4ccccc4)ncnc13)CCCC2	14200	7680	9410	> 25	> 25	–	–	–	–	–	–	–	–	–

These reach a lower IC50 [5]. Values come first.

IC50 [2] [nM]	IC50 [3] [nM]	IC50 [5] [nM]	inhibition (Homo sapiens) [%]	inhibition at 2 h, 10 µM (BCRP (ABCG2)) [%]	IC50 [10] [nM]	IC50 [11] [nM]	SMILES	Activity [1]	GI50 [4] [nM]	GI50 [6] [nM]	GI50 [7] [nM]	GI50 at 72 h [8] [nM]	fold change (FC) [9]	cytotoxicity at 72 h, 10 µM ([1]; H69AR cells overexpressing MRP1, read-out: INH) [%]
956	–	586	> 25	< 25	–	–	N#Cc1cn(CCCc2ccccc2)c2c(N3CCN(CCc4ccccc4)CC3)ncnc12	–	–	–	–	–	–	–
247	–	200	> 25	< 25	–	–	N#Cc1cn(C2CC2)c2c(N3CCN(CCc4ccccc4)CC3)ncnc12	Non-toxic	–	–	–	36000	10	–
671	8240	636	> 25	> 25	32300	–	N#Cc1c2n(c3c(N4CCN(Cc5ccccc5)CC4)ncnc13)CCCC2	–	–	–	–	–	–	–
370	8190	197	> 25	> 25	18800	–	N#Cc1c2n(c3c(N4CCN(CCc5ccccc5)CC4)ncnc13)CCCC2	Non-toxic	–	–	–	39900	–	–
–	9940	643	> 25	> 25	19200	833	N#Cc1c2n(c3c(N4CCN(CCc5ccccc5)CC4)ncnc13)CCCCC2	Non-toxic	–	–	–	79800	–	–
750	–	340	> 25	< 25	6820	–	N#Cc1cn(-c2ccccc2)c2c(N3CCN(CCc4ccccc4)CC3)ncnc12	–	–	–	–	23600	–	40
714	–	700	> 25	< 25	–	–	Cn1cc(C#N)c2ncnc(N3CCN(CCc4ccccc4)CC3)c21	–	–	–	–	–	–	–
1060	–	789	> 25	< 25	–	–	CCn1cc(C#N)c2ncnc(N3CCN(CCc4ccccc4)CC3)c21	–	–	–	–	–	–	–
1000	–	623	> 25	< 25	10600	–	N#Cc1cn(Cc2ccccc2)c2c(N3CCN(CCc4ccccc4)CC3)ncnc12	–	–	–	–	–	–	–
543	–	418	> 25	< 25	41900	–	CCCn1cc(C#N)c2ncnc(N3CCN(CCc4ccccc4)CC3)c21	–	–	–	–	–	–	–
